Eleven compounds from ChEMBL document CHEMBL4431385, “Substituted tetracyclic indole core derivatives of HCV NS5A inhibitor MK-8742” (Bioorg Med Chem Lett, 2016) can be followed below.

Each structure is given as a SMILES string. Positions count from the first letter of the chain named.

Series [1] addresses T1, Nonstructural protein 5A (Hepatitis C virus) (UniProt Q5L478).
T1 sequence (whole entry): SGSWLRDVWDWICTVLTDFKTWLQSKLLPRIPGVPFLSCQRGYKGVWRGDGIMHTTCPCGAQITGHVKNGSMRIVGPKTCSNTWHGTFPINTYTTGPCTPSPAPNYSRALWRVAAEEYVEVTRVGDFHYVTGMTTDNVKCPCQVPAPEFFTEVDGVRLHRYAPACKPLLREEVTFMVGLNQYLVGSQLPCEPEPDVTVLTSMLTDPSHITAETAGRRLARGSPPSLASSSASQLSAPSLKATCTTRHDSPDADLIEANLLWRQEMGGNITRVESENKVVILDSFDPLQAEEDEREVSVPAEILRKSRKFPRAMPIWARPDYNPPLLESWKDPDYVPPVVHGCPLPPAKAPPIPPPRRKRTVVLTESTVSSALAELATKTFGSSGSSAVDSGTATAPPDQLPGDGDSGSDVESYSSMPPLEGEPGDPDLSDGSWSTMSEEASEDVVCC
In words: Inhibition of HCV GT1a NS5A assessed as suppression of replicon RNA level by real-time PCR analysis. The conditions noted are these: Hepatitis C virus subtype 1a.

Series [2] deals with T1, Nonstructural protein 5A (Hepatitis C virus). The series is described as follows: Inhibition of HCV GT2b NS5A assessed as suppression of replicon RNA level by real-time PCR analysis. The following applies: Hepatitis C virus subtype 2b. The method, boiled down:
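GT2b replicon, which carries the naturally occurring NS5A 31M resistance-associated variant; potency given as EC90 in nM.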

For series [3] the target is unchanged. In words: Inhibition of HCV GT3a NS5A assessed as suppression of replicon RNA level by real-time PCR analysis. The following applies: Hepatitis C virus subtype 3a.
For series [4], the system named is T2, Nonstructural protein 5A (Hepatitis C virus), Q5L478 [Y93H].
T2 sequence (whole entry): T1 sequence (whole entry) with Y93H
The series is described as follows: Inhibition of HCV GT1a NS5A Y93H mutant assessed as suppression of replicon RNA level by real-time PCR analysis. The following applies: Hepatitis C virus subtype 1a.

In series [5] the test system is Nonstructural protein 5A (Hepatitis C virus), Q5L478 [UNDEFINED MUTATION]. In words: Inhibition of HCV GT1a NS5A L31V mutant assessed as suppression of replicon RNA level by real-time PCR analysis. The following applies: Hepatitis C virus subtype 1a.
Series [6] in a line: AUC in Sprague-Dawley rat at 10 mg/kg, po. The class given is ADME, organism-based. The following applies: in vivo. A digest of the protocol: (§1)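 Male Sprague–Dawley rats got an IV dose of 2 mg/kg in 60% PEG200 and a PO dose of 10 mpk in 10% TWEEN. Reported values are PO AUC (µM h), PO Cmax (µM), T1/2 (h), clearance (ml/min/kg) and oral bioavailability F (%).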
Series [7] is described as follows: Cmax in Sprague-Dawley rat at 10 mg/kg, po. The conditions noted are these: in vivo. The class given is ADME, organism-based. Also noted: dose 10 mg/kg, route oral. A digest of the protocol:
as §1

Series [8] in a line: Half life in Sprague-Dawley rat at 10 mg/kg, po or 2 mg/kg, iv. The class given is ADME, organism-based. The following applies: in vivo. A digest of the protocol:
as §1

A short description of series [9]: Clearance in Sprague-Dawley rat at 10 mg/kg, po or 2 mg/kg, iv. The class given is ADME, organism-based. The following applies: in vivo. The method, boiled down:
as §1

Series [10] in a line: Oral bioavailability in Sprague-Dawley rat at 10 mg/kg. The class given is ADME, organism-based. The conditions noted are these: in vivo. A digest of the protocol:
as §1

In series [11] the test system is Hepatitis C virus subtype 1a. In words: Selectivity ratio of EC90 for HCV GT1a NS5A Y93H mutant to EC90 for HCV GT1a NS5A.
Series [12] in a line: Selectivity ratio of EC90 for HCV GT2b NS5A to EC90 for HCV GT1a NS5A.
Series [13] has as its system Hepatitis C virus subtype 1a. In words: Selectivity ratio of EC90 for HCV GT1a NS5A L31V mutant to EC90 for HCV GT1a NS5A.
The target of series [14] is T1, Nonstructural protein 5A (Hepatitis C virus). The series is described as follows: Inhibition of HCV GT1b NS5A assessed as suppression of replicon RNA level by real-time PCR analysis. The conditions noted are these: Hepatitis C virus subtype 1b.
Series [15] has the same target. The series is described as follows: Inhibition of HCV GT2a NS5A assessed as suppression of replicon RNA level by real-time PCR analysis. The conditions noted are these: Hepatitis C virus subtype 2a.
Series [16] has the same target. The series is described as follows: Inhibition of HCV GT4a NS5A assessed as suppression of replicon RNA level by real-time PCR analysis. The conditions noted are these: Hepatitis C virus subtype 4a.
Series [17] can be described thus: AUC in Sprague-Dawley rat at 5 mg/kg, po. The following applies: in vivo. The class given is ADME, organism-based. The method, boiled down: (§2)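 Male Sprague–Dawley rats got IV dosing at 2 mg/kg in 60% PEG200 and PO dosing at 5 mpk in either 0.5% MC or 10% TWEEN, depending on compound. The readouts are PO AUC (µM h), PO Cmax (µM), T1/2 (h), Cl (ml/min/kg) and F (%).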

The nature of series [18]: Cmax in Sprague-Dawley rat at 5 mg/kg, po. The class given is ADME, organism-based. Details: dose 5 mg/kg, route oral. The following applies: in vivo. A digest of the protocol: as §2
Series [19] is described as follows: Half life in Sprague-Dawley rat at 5 mg/kg, po or 2 mg/kg, iv. The class given is ADME, organism-based. The conditions noted are these: in vivo. The method, boiled down:
as §2

Series [20] in a line: Clearance in Sprague-Dawley rat at 5 mg/kg, po or 2 mg/kg, iv. The class given is ADME, organism-based. The following applies: in vivo. A digest of the protocol: as §2
Series [21] is described as follows: Oral bioavailability in Sprague-Dawley rat at 5 mg/kg. The class given is ADME, organism-based. The conditions noted are these: in vivo. The method, boiled down:
as §2

As to `COC(=O)N[C@H](C(=O)N1CCC[C@H]1c1ncc(-c2cc(F)c3c(c2)OC(c2cc(Cl)cc(OC)c2)n2c-3cc3cc(-c4cnc([C@@H]5CCCN5C(=O)[C@@H](NC(=O)OC)C(C)C)[nH]4)ccc32)[nH]1)C(C)C` (stereo partly specified), the EC90 in series [1] came out at 0.01 nM; in series [2] it was 0.7 nM; in series [3] it was 0.1 nM; in [4], 3 nM; in series [5], 0.1 nM. For the same compound, in series [6], the AUC came to 0.75 µM·h. Further, in series [7], the peak level (Cmax) was 100 nM. In series [8], this compound had a half-life of 5.2 h. The clearance in series [9] turned out to be 8 mL/min/kg. This compound also showed a bioavailability in [10] of 3%. For the same compound, the results for the Selectivity ratio in [11], in series [12] and in series [13] were 300, 70 and 10, respectively.

Consider `COC(=O)N[C@H](C(=O)N1C[C@H](F)C[C@H]1c1ncc(-c2cc(F)c3c(c2)OC(c2ccccc2)n2c-3cc3cc(-c4cnc([C@@H]5C[C@@H](F)CN5C(=O)[C@@H](NC(=O)OC)C(C)C)[nH]4)ccc32)[nH]1)C(C)C` (mixture of isomers), for which the EC90 is 0.005 nM in series [1]; 0.003 nM in series [14]; 0.2 nM in series [15]; 72 nM in [2]; 0.8 nM in series [3]; 0.1 nM in [16]. The EC90 in series [4] worked out at 0.08 nM; in series [5] it was 9 nM. Moreover, the Selectivity ratio in series [11] amounted to 16.

For the compound `COC(=O)N[C@H](C(=O)N1CCC[C@H]1c1ncc(-c2ccc3c(c2)OC(c2cccc(OC)c2)n2c-3cc3cc(-c4cnc([C@@H]5CCCN5C(=O)[C@@H](NC(=O)OC)C(C)C)[nH]4)ccc32)[nH]1)C(C)C` (stereo partly specified), the EC90 in [1] was 0.005 nM; in [2] it was 2 nM; in series [3] it was 0.1 nM; in [4], 8 nM; in series [5], 0.2 nM. The exposure (AUC) in series [17] is 0.51 µM·h. In series [18], this compound displayed a Cmax of 100 nM. Also, the half-life in series [19] is 4.3 h.

`COC(=O)N[C@H](C(=O)N1CCC[C@H]1c1ncc(-c2cc(F)c3c(c2)O[C@@H](c2ccccc2)n2c-3cc3cc(-c4cnc([C@@H]5CCCN5C(=O)[C@@H](NC(=O)OC)C(C)C)[nH]4)ccc32)[nH]1)C(C)C`: the EC90 in series [1] is 0.005 nM; in [14], 0.003 nM; in [15], 0.15 nM; in series [2] it was 18 nM; in [3] it was 0.4 nM; in [16] it was 0.04 nM. Also, the results for the EC90 in [4] and in series [5] were 34 nM and 0.4 nM, respectively. Also, in series [17] (Sprague-Dawley, read-out: AUC), the AUC turned out to be 2.8 µM·h. The compound also showed a Cmax in [18] of 330 nM. This compound also had a half-life in series [19] of 3.6 h. This compound came in with a clearance in series [20] of 11 mL/min/kg. In [21], the bioavailability worked out at 33%.

For the compound `COC(=O)N[C@H](C(=O)N1CCC[C@H]1c1ncc(-c2ccc3c(c2)cc2n3[C@H](c3ccccc3)Oc3c-2ccc(-c2cnc([C@@H]4CCCN4C(=O)[C@@H](NC(=O)OC)C(C)C)[nH]2)c3F)[nH]1)C(C)C`, the EC90 in series [1] was 0.04 nM; in series [14] it was 0.003 nM; in series [15], 0.4 nM; in series [2] it was above 100 nM; in [3] it was above 10 nM; in series [16] it was 1 nM. In addition, the results for the EC90 in series [4] and in [5] were above 100 nM and 36 nM, respectively.

For the compound `COC(=O)N[C@H](C(=O)N1C[C@H](F)C[C@H]1c1ncc(-c2ccc3c(c2)OC(c2ccccc2)n2c-3c(F)c3cc(-c4cnc([C@@H]5C[C@@H](F)CN5C(=O)[C@@H](NC(=O)OC)C(C)C)[nH]4)ccc32)[nH]1)C(C)C` (mixture of isomers), the EC90 worked out at 0.02 nM in series [1]; 0.005 nM in series [14]; 0.3 nM in [15]; 58 nM in series [2]; 8 nM in series [3]; 0.3 nM in series [16]. Besides, the EC90 in series [4] is 2 nM; in series [5], 7 nM.

`COC(=O)N[C@H](C(=O)N1CCC[C@H]1c1ncc(-c2ccc3c(c2)OCn2c-3c(C3CC3)c3cc(-c4cnc([C@@H]5CCCN5C(=O)[C@@H](NC(=O)OC)C(C)C)[nH]4)ccc32)[nH]1)C(C)C`: the EC90 was found to be 0.03 nM in [1]; 0.004 nM in [14]; 0.005 nM in series [15]; 122 nM in series [2]; 10 nM in series [3]; 0.3 nM in series [16]. Also, the EC90 was found to be 100 nM in [4] and 8 nM in [5].

With `COC(=O)N[C@H](C(=O)N1CCC[C@H]1c1ncc(-c2ccc3c(c2)OCn2c-3cc3cc(-c4cnc([C@@H]5CCCN5C(=O)[C@@H](NC(=O)OC)C(C)C)[nH]4)cc(F)c32)[nH]1)C(C)C`, the EC90 in [1] is 0.1 nM; in series [14], 0.01 nM; in [15], 0.1 nM; in [2], above 100 nM; in [3], above 10 nM; in series [16] it was 0.2 nM. Further, the EC90 in series [4] was 139 nM; in series [5] it was 3 nM.

Turning to `COC(=O)N[C@H](C(=O)N1CCC[C@H]1c1ncc(-c2ccc3c(c2)OCn2c-3cc3cc(-c4cnc([C@@H]5CCCN5C(=O)[C@@H](NC(=O)OC)C(C)C)[nH]4)c(F)cc32)[nH]1)C(C)C`, the EC90 in series [1] was 0.007 nM; in series [14] it was 0.007 nM; in [15] it was 0.02 nM; in series [2] it was 150 nM; in series [3], 5 nM; in series [16], 0.2 nM. Moreover, the EC90 in series [4] turned out to be 77 nM; in [5] it was 68 nM.

Turning to `COC(=O)N[C@H](C(=O)N1CCC[C@H]1c1ncc(-c2ccc3c(c2)cc2n3C(c3ccccc3)Oc3cc(-c4cnc([C@@H]5C[C@@H](F)CN5C(=O)[C@@H](NC(=O)OC)C(C)C)[nH]4)cc(F)c3-2)[nH]1)C(C)C` (mixture of isomers), the EC90 in series [1] is 0.004 nM; in series [14], 0.003 nM; in series [15] it was 0.04 nM; in series [2], 16 nM; in series [3] it was 0.1 nM; in [16], 0.07 nM. In addition, the EC90 in series [4] worked out at 1 nM; in series [5], 2 nM.

Turning to `COC(=O)N[C@H](C(=O)N1CCC[C@H]1c1ncc(-c2cc(F)c3c(c2)OC(c2cccc(OC)c2)n2c-3cc3cc(-c4cnc([C@@H]5CCCN5C(=O)[C@@H](NC(=O)OC)C(C)C)[nH]4)ccc32)[nH]1)C(C)C` (stereo partly specified), the EC90 in series [1] came to 0.01 nM; in [2], 6 nM; in series [3] it was 0.07 nM; in series [4], 6 nM; in [5] it was 0.2 nM. In addition, in [6], the AUC came out at 2.1 µM·h. This compound also returned a Cmax in series [7] of 240 nM. Besides, the half-life in series [8] was 5.9 h. The compound further had a clearance in series [9] of 10 mL/min/kg. This compound showed a bioavailability in series [10] of 12%.
